Assay outcomes: PubChem, Broad Institute
SIRT5 block: SIRT5 desuccinylase inhibitors, primary screen, biochemical, fluorescence imaging, single point, set 5; NAD-dependent protein deacylase sirtuin-5, mitochondrial (Homo sapiens), Q9NXA8; Purified SirT5, succinyl-peptide AMC, trypsin-coupled fluorescence; inhibition, % at 15 µM; 330,000 compounds, 1.1% hits; in the data active = inhibition above about 15%; inconclusive = no clear call, values can overlap the other calls
Target sequence (Q9NXA8 whole entry, looked up): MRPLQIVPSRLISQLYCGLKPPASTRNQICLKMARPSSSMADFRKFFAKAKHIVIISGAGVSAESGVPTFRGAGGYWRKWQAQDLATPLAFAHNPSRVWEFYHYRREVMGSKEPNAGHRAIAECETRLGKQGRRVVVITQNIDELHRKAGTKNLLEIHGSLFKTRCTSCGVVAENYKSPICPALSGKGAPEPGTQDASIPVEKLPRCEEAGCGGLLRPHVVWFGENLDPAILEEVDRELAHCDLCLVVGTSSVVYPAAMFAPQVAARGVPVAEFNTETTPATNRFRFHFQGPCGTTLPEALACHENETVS
C2C12 statin: suppressors of statin myotoxicity in C2C12 myotubes, primary screen, cell-based, single point, plate reader; C2C12 myotubes + simvastatin, ATP luminescence, 48 h; scaled: DMSO 0, geranylgeraniol control 100; rescue of ATP level, % at 7.49 µM; 330,000 compounds, 0.78% hits;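 active = mean ATP rescue above about 67%, or every replicate alone reaching that limit, limit read from the data, passing the limit was not always enough; inconclusive = no clear call, values can overlap the other calls; inactive = mean under the limit and some replicate under it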;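 note: myotubes were challenged with 10 µM simvastatin during compound exposure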
DENV2 CPE rescue: inhibitors of DENV2 cytopathic effect, primary screen, cell-based, plate reader, single concentration; 350,000 compounds, 1.7% hits; CPE inhibition, % at 9.99 µM; AID 651640, 2012; DENV2-infected cells, cytopathic effect rescue; in the data active = CPE inhibition above about 20%, passing the limit was not always enough; inconclusive = no clear call, values can overlap the other calls; tested in BHK-21 cells;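 note: 0% = median of neutral control wells and 100% = median of positive control wells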
PGC1a acetyl inh: inhibitors of PGC1a acetylation signal, primary screen, cell-based, U2OS, AlphaScreen, inhibitor mode. inhibition, % at 15.6 µM. AlphaScreen anti-acetyl-lysine; with virally co-expressed GCN5 acetyltransferase. 350,000 compounds, 0.17% hits;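 active = every replicate shows inhibition of at least 40%; inconclusive = mean inhibition at least 40% but some replicate below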;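 note: 0% = neutral control wells and 100% = positive control wells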
S100A4 inh HTS: inhibitors of S100A4-myosin IIA peptide binding, primary screen, biochemical, fluorescence polarization, TAMRA-MyoIIA peptide; Protein S100-A4 (Homo sapiens), P26447; inhibition, % at 10.7 µM; 360,000 compounds, 0.14% hits; AID 652163, 2013;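 active = mean inhibition of at least 70% across replicates, with every replicate also reaching that level; inconclusive = mean inhibition reaches 70% but some replicates fall short; inactive = mean inhibition below 70%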
Target sequence (P26447 whole entry, looked up): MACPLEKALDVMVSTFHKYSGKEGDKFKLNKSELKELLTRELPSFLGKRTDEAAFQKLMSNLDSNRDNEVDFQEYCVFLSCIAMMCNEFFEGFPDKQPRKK
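System – human S100A4 monomer protein, biochemical binding assay · Buffer or medium – Calcium-containing HEPES buffer, pH 7.2 · Timing – 5 min between mix addition and reading · Also added – TAMRA-labelled myosin IIA heavy-chain peptide probe, 5 nM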
* = called active by the depositor; ? = inconclusive; . = no result given; ! = a repeat was not active. Only some compounds are listed: those with a hit (about 2.9% of all), similar ones and a draw of the others.

SMILES	SIRT5 block	C2C12 statin	DENV2 CPE rescue	PGC1a acetyl inh	S100A4 inh HTS
C(/C=C/c1ccccn1)=C\c1ccccc1	5	.	6	4	4
C[C@H](CO)N1C[C@H](C)[C@H](CN(C)CC2CCCCC2)Oc2c(NC(=O)C3CC3)cccc2C1=O	-1	13	36*	-8	4
CO[C@@H](CN(C)C(=O)c1cnccn1)[C@@H](C)CN([C@H](C)CO)S(=O)(=O)c1ccccc1	-2	-6	?	-6	-9
O=C(Cc1ccccn1)N1CC2(C1)[C@H](c1ccccc1)[C@@H](CO)N2C(=O)c1ccncc1	1	.	45*	-3	31
C[C@H](CO)N1C[C@H](C)[C@@H](CN(C)C(=O)Nc2ccc(F)cc2)Oc2c(NC(=O)C3CCCCC3)cccc2C1=O	-4	-7	?	5	-16
Cc1cc(C)c(NC(=O)CSc2nc3ncc(Br)cc3[nH]2)c(C)c1	19*	-2	2	-9	-5
COc1ccc(S(=O)(=O)Nc2ccc3c(c2)CC(=O)N([C@@H](C)CO)C[C@@H](C)[C@@H](CN(C)S(=O)(=O)c2ccccc2)O3)cc1	.	12	?	-4	.
O=C(CN1CCOCC1)N1c2ccccc2Sc2ccc(Cl)cc21	1	4	-4	.	2
CCCSc1ccc([C@@H]2[C@H]3C(=O)N(CC)C(=O)[C@H]3[C@]3(C(=O)OC)CCCN23)cc1	36*	32	.	-1	-15
CCOC(=O)c1cc(NC(=O)NCc2ccco2)c(C)nc1C	.	83*	.	-1	.
COCC(=O)Nc1ccc2c(c1)C(=O)N(C)C[C@@H](OC)[C@H](C)CN(Cc1cccnc1)[C@@H](C)CO2	-5	-17	-3	-12	2
CCCCNC(=O)c1ccc(CS(=O)(=O)c2cccc(C(F)(F)F)c2)o1	.	144*	.	-11	.
C[C@@H]1CN([C@@H](C)CO)C(=O)c2cc(NC(=O)C3CCCCC3)ccc2O[C@@H](C)CCCCO[C@@H]1CN(C)S(=O)(=O)c1ccc(Cl)cc1	18*	.	10	5	-1
C[C@@H]1CN([C@@H](C)CO)C(=O)c2cc(NC(=O)C3CCCCC3)ccc2O[C@@H](C)CCCCO[C@H]1CN(C)S(=O)(=O)c1cccs1	6	.	-4	-9	-8
Cc1ccc(S(=O)(=O)N[C@@H]2CC[C@H](CC(=O)NCc3ccc(Cl)c(Cl)c3)O[C@@H]2CO)cc1	-1	-1	-12	-6	8
COc1ccc(S(=O)(=O)Nc2cccc3c2O[C@H](CN(C)C)[C@@H](C)CN([C@H](C)CO)C3=O)cc1	-1	127*!	12	0	-1
O=C(Nc1ccc2c(c1)OCO2)N[C@H]1CC[C@@H](CCNC(=O)C2CCC2)O[C@@H]1CO	9	-5	8	-8	65
CC1(C(=O)NS(=O)(=O)Cc2cccc(Cl)c2)CCN1C(=O)c1ccc(C2CCCCC2)cc1 (centres undefined)	.	-10	90*	.	-2
CC(OC(=O)C1=COCCO1)C(=O)Nc1ccc(Cl)cn1 (centres undefined)	4	28	70*	-16	1
C[C@H](CO)N1C[C@H](C)[C@@H](CN(C)Cc2ccc(C(F)(F)F)cc2)Oc2ccc(NS(=O)(=O)c3ccc(Cl)cc3)cc2CC1=O	9	112*	3	-11	-13
CO[C@H]1CN(C)C(=O)c2ccc(NC(=O)C3CC3)cc2OC[C@H](C)N(C(=O)CN(C)C)C[C@@H]1C	-1	-7	-2	8	29
CCN(c1ccccc1)S(=O)(=O)c1nnc(NC(=O)C(C)(C)C)s1	30*	7	?	0	0
C[C@@H]1CCCCO[C@H](CN(C)C(=O)Nc2ccc(C(F)(F)F)cc2)[C@@H](C)CN([C@@H](C)CO)C(=O)c2cc(NC(=O)c3ccncc3)ccc2O1	9	.	2	8	-5
COc1ccc(S(=O)(=O)N(C)C[C@H]2Oc3ccc(NS(C)(=O)=O)cc3C(=O)N([C@H](C)CO)C[C@@H]2C)cc1	-2	.	0	-3	9
CCCN1C(C)C(C(=O)OCC)=CN(Cc2ccc(Br)cc2)S1(=O)=O (centres undefined)	32*	-14	9	-15	0
SMILES	SIRT5 block	C2C12 statin	DENV2 CPE rescue	PGC1a acetyl inh	S100A4 inh HTS
C[C@H](CO)N1C[C@H](C)[C@@H](CN(C)S(=O)(=O)c2cccs2)Oc2ccc(NS(C)(=O)=O)cc2C1=O	7	-22	.	8	-1
COC(=O)c1c(CCl)noc1C(=O)NCC1CCCO1 (centres undefined)	1	0	33*	-3	-4
CCC(=O)N1[C@H](CO)[C@H](c2ccccc2)C12CN(C(=O)CN1CCOCC1)C2	-2	.	9	4	.
COc1ccc(NC(=O)N(C)C[C@H]2OCCCC[C@@H](C)Oc3ccc(NC(=O)CCC(F)(F)F)cc3C(=O)N([C@@H](C)CO)C[C@H]2C)cc1	2	-7	21*	-3	-2
COc1ccc(C2C(C(C)=O)=C(O)C(=O)N2CCCn2ccnc2)cc1 (centres undefined)	.	3	.	3	.
Cc1ccc(C2C(=O)N(C3CCC(C)CC3)CC(=O)N2C2CCCC2)cc1 (centres undefined)	.	124*	.	7	.
C[C@H](CO)N1C[C@H](C)[C@@H](CN(C)S(=O)(=O)c2cn(C)cn2)OCCCC[C@H](C)Oc2ccc(NS(=O)(=O)c3ccc(Cl)cc3)cc2C1=O	3	.	19	1	-1
COc1cc(NC(=O)Cc2cccs2)ccc1-n1cnnn1	.	94*	.	0	.
C[C@H]1CCCCO[C@H](CN(C)C(=O)NC2CCCCC2)[C@@H](C)CN([C@@H](C)CO)C(=O)c2cc(NC(=O)C3CCCCC3)ccc2O1	8	2	-4	-7	5
O=C(C[C@H]1CC[C@@H](NC(=O)C2CCC2)[C@@H](CO)O1)NCC1CC1	7	-2	10	5	-2
C[C@@H]1CN([C@@H](C)CO)C(=O)c2cc(NC(=O)c3ccccc3)ccc2O[C@@H](C)CCCCO[C@@H]1CN(C)C(=O)Nc1ccc(C(F)(F)F)cc1	1	-19	-6	.	8
Cc1ccc(S(=O)(=O)NC(=O)c2ccc(Br)o2)c(C)c1	.	-5	-2	-2	-3
CC1CCC(CN2C(Nc3ccccc3)=NC[C@@H]2C)CC1 (some centres undefined)	3	-12	40*	-8	4
